Assay results published in ChEMBL document CHEMBL5724801, “EUbOPEN Chemogenomics Library - Multiplex” (2024).
Several values for one entry are separate records, joined by “and”; a condition that tells them apart may be missing. Equal values may be shown once.

System: HEK-293T
Assay: Multiplex assay against HEK293T
Format: toxicity, cell-based
Conditions: human
How it was run: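 At seeding, live cells were stained with Hoechst33342, BioTracker Green Microtubule Cytoskeleton Dye, MitoTracker Red and Annexin V Alexa Fluor 680. After compound addition they were imaged on a CQ1 microscope at 37°C and 5% CO2, and CellPathfinder machine-learning gating sorted them into Hoechst high-intensity objects or normal cells, with normal cells further split into healthy, pyknosed or fragmented nuclei and pyknosed cells into mitotic or apoptotic. Tubulin, mitochondrial-mass and membrane-permeability phenotypes are given as per cents of cells with healthy nuclei.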

[1] = 12 h, 10 µM, compound concentration 10 uM
[2] = 24 h, 10 µM, compound concentration 10 uM
[3] = 48 h, 10 µM, compound concentration 10 uM
[4] = 12 h, 1 µM, compound concentration 1 uM
[5] = 24 h, 1 µM, compound concentration 1 uM
[6] = 48 h, 1 µM, compound concentration 1 uM

`CCC(=O)N1CCN(c2ccc(-n3c(=O)ccc4cnc5ccc(-c6cnc7ccccc7c6)cc5c43)cc2C(F)(F)F)CC1` [TORIN1] was tested, and the “Population Apoptotic (%)” value [1] was 71% and 51%, the “Population Healthy Nuclei (%)” value [1] was 76% and the “Population Hoechst High Intensity Objects (%)” value [1] was 7%. For the same molecule, the “Population Membrane Permeable-Phenotype (%)” value [1] was 0%, the “Population Mitochondria Different-Phenotype (%)” value [1] was 78% and 87% and the “Population Mitotic Cells (%)” value [1] was 48%. The “Population Normal (%)” value [1] was 88% and 92%, the “Population Tubulin-Different-Phenotype (%)” value [1] was 37% and the “Total Cell Count” value [1] was 373 and 266. For the same molecule, the “Population Apoptotic (%)” value [2] was 44%, the “Population Healthy Nuclei (%)” value [2] was 75% and the “Population Membrane Permeable-Phenotype (%)” value [2] was 0%. For the same molecule, the “Population Mitochondria Different-Phenotype (%)” value [2] was 75% and 82%, the “Population Mitotic Cells (%)” value [2] was 46% and 55% and the “Population Normal (%)” value [2] was 86% and 77%. For the same molecule, the “Population Tubulin-Different-Phenotype (%)” value [2] was 43% and 33%, the “Total Cell Count” value [2] was 337 and 225 and the “Population Apoptotic (%)” value [3] was 56% and 68%. The “Population Healthy Nuclei (%)” value [3] was 70% and 56%, the “Population Membrane Permeable-Phenotype (%)” value [3] was 0% and the “Population Mitochondria Different-Phenotype (%)” value [3] was 77% and 80%. For the same molecule, the “Population Mitotic Cells (%)” value [3] was 43%, the “Population Normal (%)” value [3] was 73% and 38% and the “Population Tubulin-Different-Phenotype (%)” value [3] was 47% and 37%. The “Total Cell Count” value [3] was 292 and 235.

In the case of `CC(C)(C)c1ccc(S(=O)(=O)Nc2ccc(Cl)cc2C(=O)c2cc[n+]([O-])cc2)cc1` [VERCIRNON], the “Population Apoptotic (%)” value [4] is reported as 32% and 52%, the “Population Fragmented Nuclei (%)” value [4] is reported as 10% and 5% and the “Population Healthy Nuclei (%)” value [4] is reported as 77% and 84%. The “Population Hoechst High Intensity Objects (%)” value [4] was 7%, the “Population Membrane Permeable-Phenotype (%)” value [4] was 0% and the “Population Mitochondria Different-Phenotype (%)” value [4] was 33% and 51%. The “Population Mitotic Cells (%)” value [4] was 68% and 47%, the “Population Normal (%)” value [4] was 92% and the “Population Pyknosed Nuclei (%)” value [4] was 12% and 10%. For the same molecule, the “Population Tubulin-Different-Phenotype (%)” value [4] was 21% and 22%, the “Total Cell Count” value [4] was 428 and 424 and the “Population Apoptotic (%)” value [1] was 30% and 39%. For the same molecule, the “Population Fragmented Nuclei (%)” value [1] was 6% and 4%, the “Population Healthy Nuclei (%)” value [1] was 83% and 82% and the “Population Hoechst High Intensity Objects (%)” value [1] was 6% and 5%. For the same molecule, the “Population Membrane Permeable-Phenotype (%)” value [1] was 0% and 1%, the “Population Mitochondria Different-Phenotype (%)” value [1] was 35% and 51% and the “Population Mitotic Cells (%)” value [1] was 69% and 60%. The “Population Normal (%)” value [1] was 93% and 94%, the “Population Pyknosed Nuclei (%)” value [1] was 10% and 13% and the “Population Tubulin-Different-Phenotype (%)” value [1] was 37% and 27%. For the same molecule, the “Total Cell Count” value [1] was 451 and 344, the “Population Apoptotic (%)” value [5] was 41% and 28% and the “Population Fragmented Nuclei (%)” value [5] was 8%. The “Population Healthy Nuclei (%)” value [5] was 81%, the “Population Hoechst High Intensity Objects (%)” value [5] was 6% and 5% and the “Population Membrane Permeable-Phenotype (%)” value [5] was 0%. The “Population Mitochondria Different-Phenotype (%)” value [5] was 21% and 32%, the “Population Mitotic Cells (%)” value [5] was 58% and 71% and the “Population Normal (%)” value [5] was 93% and 94%. The “Population Pyknosed Nuclei (%)” value [5] was 9%, the “Population Tubulin-Different-Phenotype (%)” value [5] was 15% and 16% and the “Total Cell Count” value [5] was 522 and 521. The “Population Apoptotic (%)” value [2] was 22% and 28%, the “Population Fragmented Nuclei (%)” value [2] was 10% and 7% and the “Population Healthy Nuclei (%)” value [2] was 77% and 82%. The “Population Hoechst High Intensity Objects (%)” value [2] was 3% and 5%, the “Population Membrane Permeable-Phenotype (%)” value [2] was 1% and 0% and the “Population Mitochondria Different-Phenotype (%)” value [2] was 15% and 31%. The “Population Mitotic Cells (%)” value [2] was 77% and 71%, the “Population Normal (%)” value [2] was 96% and 94% and the “Population Pyknosed Nuclei (%)” value [2] was 12% and 9%. The “Population Tubulin-Different-Phenotype (%)” value [2] was 20% and 23%, the “Total Cell Count” value [2] was 594 and 437 and the “Population Apoptotic (%)” value [6] was 28% and 32%. For the same molecule, the “Population Fragmented Nuclei (%)” value [6] was 16% and 14%, the “Population Healthy Nuclei (%)” value [6] was 76% and 81% and the “Population Hoechst High Intensity Objects (%)” value [6] was 2%. For the same molecule, the “Population Membrane Permeable-Phenotype (%)” value [6] was 0% and 2%, the “Population Mitochondria Different-Phenotype (%)” value [6] was 16% and 14% and the “Population Mitotic Cells (%)” value [6] was 71% and 67%. For the same molecule, the “Population Normal (%)” value [6] was 97%, the “Population Pyknosed Nuclei (%)” value [6] was 7% and 4% and the “Population Tubulin-Different-Phenotype (%)” value [6] was 13% and 12%. The “Total Cell Count” value [6] was 834 and 877, the “Population Apoptotic (%)” value [3] was 21% and 25% and the “Population Fragmented Nuclei (%)” value [3] was 13% and 12%. For the same molecule, the “Population Healthy Nuclei (%)” value [3] was 81% and 80%, the “Population Hoechst High Intensity Objects (%)” value [3] was 3% and 2% and the “Population Membrane Permeable-Phenotype (%)” value [3] was 2% and 1%. For the same molecule, the “Population Mitochondria Different-Phenotype (%)” value [3] was 12% and 18%, the “Population Mitotic Cells (%)” value [3] was 78% and 75% and the “Population Normal (%)” value [3] was 96% and 97%. For the same molecule, the “Population Pyknosed Nuclei (%)” value [3] was 5% and 7%, the “Population Tubulin-Different-Phenotype (%)” value [3] was 14% and 15% and the “Total Cell Count” value [3] was 929 and 586.
